Results reported in article PMC9896656 (Investigational new drugs, 2022).
Read-outs that look alike come from different tables or passages of the source. Residues, ends and D or L forms follow the SMILES beside them. *: point of attachment. Cbz = O=C(OCc1ccccc1)*

Columns and labels:
CEM and COLO 205 cells = conditions: 1 mM positive control, 24 h; cell line not stated
[1] = tested on: poly-ubiquitinated proteins in COLO 205 cells; assay: Western blot of poly-ubiquitinated proteins; type: cell-based, human; conditions: COLO 205, 8 h, 2X CC50
Summary of the method: (§1)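 3,000,000 cells per T-25 flask in 10 ml RPMI were treated 8 h at twice the CC50, with MG-132 and 0.3% PEG-400 vehicle controls. Cells were PBS-washed and lysed by boiling 15 min in 2x Laemmli buffer. 100 μg protein was run on 7% SDS-PAGE and transferred to PVDF. Blots were blocked overnight in 5% milk, then probed with mouse anti-ubiquitin (1 h) and HRP anti-mouse (1:10,000, 1 h). ECL imaging and densitometry followed.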

[2] = tested on: poly-ubiquitinated proteins in CEM cells; assay: Western blot of poly-ubiquitinated proteins; type: cell-based, human; conditions: 8 h, in comparison to COLO 205
Summary of the method: as §1

COLO 205 cells [3] = assay: Cell cycle profile analysis; type: cell-based, human; conditions: COLO 205, CC20, 72 h
COLO 205 cells [4] = assay: Mitochondrial membrane potential; type: cell-based, human; conditions: COLO 205, 6 h, CC50 and twice the CC50, vs untreated and DMSO
COLO 205 cells [5] = assay: Annexin V-FITC/PI apoptosis/necrosis assay; type: cell-based, human; conditions: COLO 205, 24 h, 2x CC50, compared to DMSO solvent control
CEM cells [6] = assay: Mitochondrial membrane potential; type: cell-based, human; conditions: 6 h, CC50 and twice the CC50, vs untreated and DMSO
RPMI-8226 = assay: Differential nuclear staining; type: cell-based; conditions: Homo sapiens, RPMI-8226, 48 h
Summary of the method: (§2)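 Cells were seeded at 10,000/well in 96-well plates; adherent lines attached overnight. A 0.1–5 μM gradient was applied for 48 h, with 1% DMSO, 1 mM H2O2 and untreated wells. PI and Hoechst 33342 (5 μg/ml each) were added 2 h before reading at 37°C. Wells were imaged to separate dead from total nuclei. CC50 was obtained by linear interpolation of the dose-response. Selectivity index uses Hs-27 as the non-cancer reference.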

[7] = Differential nuclear staining; type: cell-based; conditions: human, Hs-27 cells (non-cancerous reference) versus RPMI-8226 cells
Summary of the method: as §2

[8] = tested on: caspase-3/7 in COLO 205 cells; assay: Caspase-3/7 activation; type: cell-based, human; conditions: COLO 205, 7.5 h, CC50 and twice the CC50, vs vehicle control (1% DMSO)
U266 = assay: Differential nuclear staining; type: cell-based; conditions: Homo sapiens, U-266, 48 h
Summary of the method: as §2

[9] = Differential nuclear staining; type: cell-based; conditions: human, Hs-27 cells (non-cancerous reference) versus U266 cells
Summary of the method: as §2

[10] = Differential nuclear staining; type: cell-based, human; conditions: human, Hs-27 cells (non-cancerous reference) versus CEM cells
CEM = assay: Differential nuclear staining; type: cell-based, human; conditions: CEM; concentration used for cell cycle analysis
HL-60 = assay: Differential nuclear staining; type: cell-based; conditions: Homo sapiens, HL-60, 48 h
Summary of the method: as §2

[11] = Differential nuclear staining; type: cell-based; conditions: human, Hs-27 cells (non-cancerous reference) versus HL-60 cells
Summary of the method: as §2

MM1 S = assay: Differential nuclear staining; type: cell-based; conditions: Homo sapiens, MM1.S, 48 h
Summary of the method: as §2

[12] = Differential nuclear staining; type: cell-based; conditions: human, Hs-27 cells (non-cancerous reference) versus MM1 S cells
Summary of the method: as §2

HT-29 = assay: Differential nuclear staining; type: cell-based; conditions: Homo sapiens, HT-29, 48 h
Summary of the method: as §2

[13] = Differential nuclear staining; type: cell-based; conditions: human, Hs-27 cells (non-cancerous reference) versus HT-29 cells
Summary of the method: as §2

[14] = Differential nuclear staining; type: cell-based; conditions: human; for selectivity ratio at 48 h: Hs-27 cells (non-cancerous reference) versus MCF-10 A cells; for CC50 at 48 h: MCF-10 A cells (breast epithelial)
Summary of the method: as §2

CEM cells [15] = assay: Annexin V-FITC/PI apoptosis/necrosis assay; type: cell-based, human; conditions: 24 h, 2x CC50, compared to DMSO solvent control
COLO 205 cells [16] = assay: Reactive oxygen species accumulation; type: cell-based, human; conditions: COLO 205, 6 h, compared with DMSO-treated cells
CEM cells [17] = assay: Cell cycle profile analysis; type: cell-based, human; conditions: CC20, 72 h
MM1 R = assay: Differential nuclear staining; type: cell-based; conditions: Homo sapiens, MM.1R, 48 h
Summary of the method: as §2

[18] = Differential nuclear staining; type: cell-based; conditions: human, Hs-27 cells (non-cancerous reference) versus MM1 R cells
Summary of the method: as §2

caspase-3/7 in CEM cells = assay: Caspase-3/7 activation; type: cell-based, human; conditions: 7.5 h, CC50 and twice the CC50, vs vehicle control (1% DMSO)
COLO 205 = assay: Differential nuclear staining; type: cell-based, human; conditions: for CC20: COLO 205, concentration used for cell cycle analysis; for CC50: Homo sapiens
[19] = Differential nuclear staining; type: cell-based, human; conditions: human, Hs-27 cells (non-cancerous reference) versus COLO 205 cells
[20] = Differential nuclear staining; type: cell-based; conditions: human, HS-27 cells (normal foreskin, non-cancer)
Summary of the method: as §2

PC-3 = assay: Differential nuclear staining; type: cell-based; conditions: Homo sapiens, PC-3, 48 h
Summary of the method: as §2

[21] = Differential nuclear staining; type: cell-based; conditions: human, Hs-27 cells (non-cancerous reference) versus PC-3 cells
Summary of the method: as §2

PANC-1 = assay: Differential nuclear staining; type: cell-based; conditions: Homo sapiens, PANC-1, 48 h
Summary of the method: as §2

[22] = Differential nuclear staining; type: cell-based; conditions: human, Hs-27 cells (non-cancerous reference) versus PANC-1 cells
Summary of the method: as §2

CEM cells [23] = assay: Reactive oxygen species accumulation; type: cell-based, human; conditions: 6 h, compared with DMSO-treated cells
MDA-MB-231 = assay: Differential nuclear staining; type: cell-based; conditions: Homo sapiens, MDA-MB-231, 48 h
Summary of the method: as §2

[24] = Differential nuclear staining; type: cell-based; conditions: human
Summary of the method: as §2

[25] = Differential nuclear staining; type: cell-based; conditions: human, CCD-112-CoN cells (non-cancerous colon fibroblasts)
Summary of the method: as §2

RAMOS = assay: Differential nuclear staining; type: cell-based; conditions: Homo sapiens, Ramos, 48 h
Summary of the method: as §2

[26] = Differential nuclear staining; type: cell-based; conditions: human, Hs-27 cells (non-cancerous reference) versus RAMOS cells
Summary of the method: as §2

[27] = COLO 205, 24 h, read-out: 24 h CC50

Structure (SMILES): OO [H20_2, hydrogen peroxide]
- percentage of PS externalization (CEM and COLO 205 cells): 39%

Structure (SMILES): CC(C)C[C@@H](C=O)NC(=O)[C@H](CC(C)C)NC(=O)[C@H](CC(C)C)NC(=O)OCc1ccccc1 [MG132, reference compound] (Cbz-Leu-Leu-Leu-aldehyde)
- accumulation of high molecular weight poly-ubiquitinated proteins (densitometry) [1]: 1 fold increase
- proteasome inhibition (poly-ubiquitinated proteins, in words) [2]: slight proteasome inhibition

Structure (SMILES): O=C1C(=Cc2ccc(F)c(F)c2)CN(C(=O)C(Cl)Cl)CC1=Cc1ccc(F)c(F)c1 [compound 2608, 1-dichloroacetyl – 3,5-bis(3,4-difluorobenzylidene)-4-piperidone]
- accumulation of high molecular weight poly-ubiquitinated proteins (densitometry) [1]: 0.40 fold increase
- DNA fragmentation (sub G0/G1) (COLO 205 cells [3]): but not in COLO 205
- cell cycle profile (COLO 205 cells [3]): did not alter the cell cycle profile
- mitochondrial depolarization (COLO 205 cells [4]): significant mitochondrial depolarization
- PS externalization (Annexin V-FITC positive cells) (COLO 205 cells [5]): significant PS externalization
- mitochondrial depolarization (CEM cells [6]): significant mitochondrial depolarization
- CC50 (RPMI-8226): 39.7 nM
- selectivity ratio at 48 h [7]: 11.5
- caspase-3/7 activation [8]: significant caspase-3/7 activation
- CC50 (U266): 14.4 nM
- selectivity ratio at 48 h [9]: 31.6
- selectivity ratio at 48 h [10]: 22.8
- CC20 (CEM): 39.7 nM
- CC50 (HL-60): 64 nM
- selectivity ratio at 48 h [11]: 7.11
- CC50 (MM1 S): 18.1 nM
- selectivity ratio at 48 h [12]: 25.1
- CC50 (HT-29): 162 nM
- selectivity ratio at 48 h [13]: 2.8
- selectivity ratio at 48 h [14]: 2.6
- CC50 at 48 h [14]: 175 nM
- PS externalization (Annexin V-FITC positive cells) (CEM cells [15]): significant PS externalization
- ROS accumulation (COLO 205 cells [16]): Significant ROS
- DNA fragmentation (sub G0/G1) (CEM cells [17]): induced DNA fragmentation
- CC50 (MM1 R): 16 nM
- selectivity ratio at 48 h [18]: 28.4
- caspase-3/7 activation (caspase-3/7 in CEM cells): significant caspase-3/7 activation
- CC20 (COLO 205): 761.6 nM
- CC50 (COLO 205; [27]): 1900 nM
- CC50 (COLO 205; COLO 205, 48 h): 424 nM
- selectivity ratio at 48 h [19]: 1.07
- CC50 at 48 h [20]: 455 nM
- CC50 (PC-3): 301 nM
- selectivity ratio at 48 h [21]: 1.51
- CC50 (PANC-1): 1130 nM
- selectivity ratio at 48 h [22]: 0.4
- ROS accumulation (CEM cells [23]): Significant ROS
- CC50 (MDA-MB-231): 47 nM
- selectivity ratio at 48 h [24]: 9.68
- CC50 at 48 h [25]: 120 nM
- CC50 (RAMOS): 95 nM
- selectivity ratio at 48 h [26]: 4.79

Structure (SMILES): O=C1C(=Cc2ccc(Cl)c(Cl)c2)CN(C(=O)C(Cl)Cl)CC1=Cc1ccc(Cl)c(Cl)c1 [compound 2610, 1-dichloroacetyl-3,5-bis(3,4-dichlorobenzylidene)-4-piperidone]
- accumulation of high molecular weight poly-ubiquitinated proteins (densitometry) [1]: 1.41 fold increase
- DNA fragmentation (sub G0/G1) (COLO 205 cells [3]): caused DNA fragmentation on both cell lines
- cell cycle profile (COLO 205 cells [3]): did not alter the cell cycle profile
- mitochondrial depolarization (COLO 205 cells [4]): significant mitochondrial depolarization
- PS externalization (Annexin V-FITC positive cells) (COLO 205 cells [5]): significant PS externalization
- mitochondrial depolarization (CEM cells [6]): significant mitochondrial depolarization
- CC50 (RPMI-8226): 334 nM
- selectivity ratio at 48 h [7]: 0.599
- caspase-3/7 activation [8]: significant caspase-3/7 activation
- CC50 (U266): 762 nM
- selectivity ratio at 48 h [9]: 0.26
- selectivity ratio at 48 h [10]: 6.66
- CC20 (CEM): 37.2 nM
- CC50 (HL-60): 24 nM
- selectivity ratio at 48 h [11]: 8.33
- CC50 (MM1 S): 26.1 nM
- selectivity ratio at 48 h [12]: 7.66
- CC50 (HT-29): 36 nM
- selectivity ratio at 48 h [13]: 5.55
- selectivity ratio at 48 h [14]: 1.66
- CC50 at 48 h [14]: 120 nM
- PS externalization (Annexin V-FITC positive cells) (CEM cells [15]): significant PS externalization
- ROS accumulation (COLO 205 cells [16]): Significant ROS
- DNA fragmentation (sub G0/G1) (CEM cells [17]): caused DNA fragmentation on both cell lines
- CC50 (MM1 R): 9 nM
- selectivity ratio at 48 h [18]: 22.2
- caspase-3/7 activation (caspase-3/7 in CEM cells): significant caspase-3/7 activation
- CC20 (COLO 205): 1516.4 nM
- CC50 (COLO 205; [27]): 3790 nM
- CC50 (COLO 205; COLO 205, 48 h): 1660 nM
- selectivity ratio at 48 h [19]: 0.12
- CC50 at 48 h [20]: 200 nM
- CC50 (PC-3): 446 nM
- selectivity ratio at 48 h [21]: 0.44
- CC50 (PANC-1): 414 nM
- selectivity ratio at 48 h [22]: 0.48
- ROS accumulation (CEM cells [23]): Significant ROS
- CC50 (MDA-MB-231): 121 nM
- selectivity ratio at 48 h [24]: 1.65
- CC50 at 48 h [25]: 176 nM
- CC50 (RAMOS): 36 nM
- selectivity ratio at 48 h [26]: 5.55
